“Also recorded” adds a separate entry of the source.
Tests used:
[1] = tested on: MIA-induced cartilage degeneration in rat knee; test: MIA rat model of OA via IA dosing, joint histology; format: in vivo, male Sprague Dawley rats
Procedure, shortened: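 Cartilage damage was induced in male Sprague Dawley rats with 2 mg MIA in 40 μl, injected into the right knee. On days 5, 12 and 19 after MIA, rats received intra-articular injections (8 per group) of vehicle, test compound (1 mg, saline suspension) or triamcinolone (0.06 mg). Naive rats (5) received no injections. Right knees were taken on day 26 for histology of the MTP, MFC, LTP and LFC surfaces and their mean. Groups were compared with vehicle by one-way ANOVA or Kruskal-Wallis with post-test, significance p<0.05.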

[2] = In-vivo single dose oral rat pharmacokinetics; details: oral 1 mg/kg, male Lewis rats
Procedure, shortened: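 Male Lewis rats, 3 per group, were fasted at least 16 h before dosing, with food returned about 4 h after. A 0.5 mg/mL suspension in 0.5% methylcellulose (400 cps) was given by gavage at 1.0 mg/kg (2 mL/kg). Jugular-catheter blood (K2EDTA) was drawn pre-dose and at 0.25–24 h. Plasma was obtained at 2200xg for 10 min, refrigerated. AUC(0-inf) came from the arithmetic mean concentration–time curve.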

[3] = IA days 5, 12, 19, histology day 26, AQU-019 1 mg
[4] = IA days 5, 12, 19, histology day 26, AQU-019 1 mg, Triamcinolone 0.06 mg
[5] = IA days 5, 12, 19 after MIA, histology day 26, AQU-019 1 mg, significant

| Structure (SMILES) | Bone resorption vs Vehicle (in words) [1, 3] | Osteophyte scores/measurement vs Vehicle (in words) [1, 3] | Cartilage degeneration / chondroprotection vs Vehicle (in words) [1, 4] | Reduction in the mean loss on the LTP and LFC vs Vehicle [1, 5] | Reduction in the mean loss, mean of all surfaces vs Vehicle [1, 5] | Improvement in AUC(0-infinity) over non-deuterated parent 18 [2] | Increase of AUC(0-t) over non-deuterated parent 18 [2] | Increase of Cmax over non-deuterated parent 18 [2] | Reduction of osteophyte scores/measurement vs Vehicle ([1]; IA days 5, 12, 19, day 26, Triamcinolone 0.06 mg, P<0.05) | Reduction of bone resorption, overall mean vs Vehicle ([1]; IA days 5, 12, 19, day 26, Triamcinolone 0.06 mg, significant) | Cell loss vs Vehicle (in words) ([1]; IA days 5, 12, 19, histology day 26, Triamcinolone 0.06 mg) |
| --- | --- | --- | --- | --- | --- | --- | --- | --- | --- | --- | --- |
| [2H]C([2H])(NC(=O)c1cc(C(=O)NCc2ccc(F)c(C)c2)ncn1)c1ccc(C(=O)O)cc1 [AQU-019, 4-(Dideutero-{[6-(4-fluoro-3-methyl-benzylcarbamoyl)-pyrimidine-4-carbonyl]-amino}-methyl)-benzoic acid] | trend of reduced resorption compared to Vehicle but was not statistically significant; also recorded: while reduced, was not statistically significant | no reduction in osteophyte measurement; also recorded: comparable to Vehicle control; also recorded: no effect on osteophytes measurement | significant chondroprotection | 21–22% | 16% | 64% | 68% | 17% | – | – | – |
| C[C@]12C=CC(=O)C=C1CC[C@H]1[C@@H]3C[C@@H](O)[C@](O)(C(=O)CO)[C@@]3(C)C[C@H](O)[C@@]12F [Triamcinolone, reference compound] | – | – | no reductions in cartilage degeneration | – | – | – | – | – | 40–47% | 43% | no significant reductions in cell loss |
